{
  "source": "ChEMBL document CHEMBL4732208",
  "about": "“Discovery of novel N-alkylcytidines as promising antimicrobial agents” (Eur J Med Chem, 2021)",
  "key": {"[1]": {"test_system": "Leuconostoc mesenteroides", "test": "Antibacterial activity against Leuconostoc mesenteroides VKPM B-4177", "type": "functional", "summary_of_the_method": "(§1)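 Strains grown in modified Gause's nutrient medium N 2, inoculum 10⁶ cells/ml. Test compound dissolved in 50% aqueous methanol, added at ten volume percent of the medium. Growth controls: medium without additions, medium with solvent mixture, and clinical antibiotics (amikacin, ciprofloxacin, isoniazid, rifampicin, oxacillin, vancomycin).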"}, "Bacillus subtilis": {"test_system": "Bacillus subtilis", "test": "Antibacterial activity against Bacillus subtilis ATCC 6633", "type": "functional", "summary_of_the_method": "as §1"}, "[2]": {"test_system": "Mycolicibacterium smegmatis", "test": "Antibacterial activity against Mycobacterium smegmatis mc2155", "type": "functional", "summary_of_the_method": "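Strains were grown in modified Gause's nutrient medium N 2 at 10⁶ cells/ml. The compound was dissolved in 50% aqueous methanol and added at 10 volume percent of the medium. Controls were untreated cultures, medium with the solvent mixture, and clinical antibiotics.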"}, "[3]": {"test_system": "Mycolicibacterium smegmatis", "test": "Antibacterial activity against Mycobacterium smegmatis VKPM Ac-1339", "type": "functional", "summary_of_the_method": "as §1"}, "Staphylococcus aureus [4]": {"test_system": "Staphylococcus aureus", "test": "Antibacterial activity against Staphylococcus aureus FDA 209 P", "type": "functional", "summary_of_the_method": "as §1"}, "Staphylococcus aureus [5]": {"test_system": "Staphylococcus aureus", "test": "Antibacterial activity against Staphylococcus aureus INA 00761", "type": "functional", "summary_of_the_method": "as §1"}, "Micrococcus luteus": {"test_system": "Micrococcus luteus", "test": "Antibacterial activity against Micrococcus luteus NCTC 8340", "type": "functional", "summary_of_the_method": "as §1"}, "[6]": {"test": "Cytotoxicity against human A549 cells by MTT assay", "type": "cell-based", "summary_of_the_method": "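Adherent A549 cells passaged in DMEM with 10% fetal calf serum and 2 mM glutamine, at 37 °C, 5% CO2, 90% humidity. MTT test. CC50 is the concentration that inhibits culture growth by 50%.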"}, "[7]": {"test": "Acute toxicity in ip dosed mouse administered for 5 days and observed for 4 weeks", "type": "organism-based", "settings": "in vivo"}, "[8]": {"test": "Subchronic toxicity in ip dosed mouse administered for 5 days and observed for 4 weeks", "type": "organism-based", "settings": "in vivo"}, "[9]": {"test": "Subchronic toxicity in ip dosed mouse assessed as delayed effect administered for 5 days and observed for 4 weeks", "type": "organism-based", "settings": "in vivo"}, "Aspergillus versicolor [10]": {"test_system": "Aspergillus versicolor", "test": "Antifungal activity against Aspergillus versicolor SRX7729174 STG-25G assessed as reduction in fungal growth at 3 mM measured upto 48 days by drop dilution assay relative to control", "type": "functional", "settings": "time day <=48", "summary_of_the_method": "(§2)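 Incubated up to 48 days at 26 °C. Colony diameters read every 3 days (days 6–48). Growth inhibition = (Dc−Dt)/Dc × 100 versus control. Inoculum 5 × 10⁵ CFU. Triplicate, repeated at least twice.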"}, "[11]": {"test": "Antifungal activity against Aspergillus-creber SRX7729180 STG-57 assessed as reduction in fungal growth at 3 mM measured upto 48 days by drop dilution assay relative to control", "type": "functional", "settings": "time day <=48", "summary_of_the_method": "as §2"}, "Aspergillus versicolor [12]": {"test_system": "Aspergillus versicolor", "test": "Antifungal activity against Aspergillus versicolor SRX7729182 STG-25G assessed as reduction in fungal growth at 3 mM measured upto 48 days by drop dilution assay relative to control", "type": "functional", "settings": "time day <=48", "summary_of_the_method": "as §2"}, "Aspergillus [13]": {"test_system": "Aspergillus", "test": "Antifungal activity against Aspergillus SRX7729186 STG-93W assessed as reduction in fungal growth at 3 mM measured upto 48 days by drop dilution assay relative to control", "type": "functional", "settings": "time day <=48", "summary_of_the_method": "as §2"}, "[14]": {"test": "Antifungal activity against Aspergillus-amoenus SRX7729194 STG-106 assessed as reduction in fungal growth at 3 mM measured upto 48 days by drop dilution assay relative to control", "type": "functional", "settings": "time day <=48", "summary_of_the_method": "as §2"}, "[15]": {"test": "Antifungal activity against Cladosporium-halotolerans SRX7729178 STG-52B assessed as reduction in fungal growth at 3 mM measured upto 48 days by drop dilution assay relative to control", "type": "functional", "settings": "time day <=48", "summary_of_the_method": "as §2"}, "[16]": {"test": "Antifungal activity against Cladosporium-parahalotolerans SRX7729188 STG-93B assessed as reduction in fungal growth at 3 mM measured upto 48 days by drop dilution assay relative to control", "type": "functional", "settings": "time day <=48", "summary_of_the_method": "as §2"}, "[17]": {"test": "Antifungal activity against Ulocladium chartarum SRX7729176 STG-36 assessed as reduction in fungal growth at 3 mM measured upto 48 days by drop dilution assay relative to control", "type": "functional", "settings": "Alternaria chartarum, time day <=48", "summary_of_the_method": "as §2"}, "[18]": {"test_system": "Simplicillium lamellicola", "test": "Antifungal activity against Simplicillium lamellicola SRX772919 STG-96 assessed as reduction in fungal growth at 3 mM measured upto 48 days by drop dilution assay relative to control", "type": "functional", "settings": "time day <=48", "summary_of_the_method": "as §2"}, "[19]": {"test": "Antifungal activity against Microascus-paisii SRX7729192 STG-103 assessed as reduction in fungal growth at 3 mM measured upto 48 days by drop dilution assay relative to control", "type": "functional", "settings": "time day <=48", "summary_of_the_method": "as §2"}, "Aspergillus versicolor [20]": {"test_system": "Aspergillus versicolor", "test": "Antifungal activity against Aspergillus versicolor SRX7729174 STG-25G assessed as reduction in fungal growth at 0.1 to 3.5 mM measured for 24 days by drop dilution assay relative to control", "type": "functional", "settings": "dose 0.1-3.5 mM, time 24.0 day", "summary_of_the_method": "(§3)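 Drop-dilution method. Suspension plated on CDA with or without compound (screening range 0.1–3.5 mM); 5-fluorocytosine positive control. Incubated at 26 °C. Inhibition % = (Dc−Dt)/Dc × 100 from colony diameters; triplicate, repeated at least twice.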"}, "Aspergillus creber": {"test_system": "Aspergillus creber", "test": "Antifungal activity against Aspergillus-creber SRX7729180 STG-57 assessed as reduction in fungal growth at 0.1 to 3.5 mM measured for 24 days by drop dilution assay relative to control", "type": "functional", "settings": "dose 0.1-3.5 mM, time 24.0 day", "summary_of_the_method": "as §3"}, "Aspergillus versicolor [21]": {"test_system": "Aspergillus versicolor", "test": "Antifungal activity against Aspergillus versicolor SRX7729182 STG-25G assessed as reduction in fungal growth at 0.1 to 3.5 mM measured for 24 days by drop dilution assay relative to control", "type": "functional", "settings": "dose 0.1-3.5 mM, time 24.0 day", "summary_of_the_method": "as §3"}, "Aspergillus [22]": {"test_system": "Aspergillus", "test": "Antifungal activity against Aspergillus SRX7729186 STG-93W assessed as reduction in fungal growth at 0.1 to 3.5 mM measured for 24 days by drop dilution assay relative to control", "type": "functional", "settings": "dose 0.1-3.5 mM, time 24.0 day", "summary_of_the_method": "as §3"}, "Aspergillus amoenus": {"test_system": "Aspergillus amoenus", "test": "Antifungal activity against Aspergillus-amoenus SRX7729194 STG-106 assessed as reduction in fungal growth at 0.1 to 3.5 mM measured for 24 days by drop dilution assay relative to control", "type": "functional", "settings": "dose 0.1-3.5 mM, time 24.0 day", "summary_of_the_method": "as §3"}, "[23]": {"test_system": "Cladosporium halotolerans", "test": "Antifungal activity against Cladosporium-halotolerans SRX7729178 STG-52B assessed as reduction in fungal growth at 0.1 to 3.5 mM measured for 24 days by drop dilution assay relative to control", "type": "functional", "settings": "dose 0.1-3.5 mM, time 24.0 day", "summary_of_the_method": "as §3"}, "[24]": {"test_system": "Cladosporium parahalotolerans", "test": "Antifungal activity against Cladosporium-parahalotolerans SRX7729188 STG-93B assessed as reduction in fungal growth at 0.1 to 3.5 mM measured for 24 days by drop dilution assay relative to control", "type": "functional", "settings": "dose 0.1-3.5 mM, time 24.0 day", "summary_of_the_method": "as §3"}, "Alternaria chartarum": {"test_system": "Alternaria chartarum", "test": "Antifungal activity against Ulocladium chartarum SRX7729176 STG-36 assessed as reduction in fungal growth at 0.1 to 3.5 mM measured for 24 days by drop dilution assay relative to control", "type": "functional", "settings": "dose 0.1-3.5 mM, time 24.0 day", "summary_of_the_method": "as §3"}, "[25]": {"test_system": "Simplicillium lamellicola", "test": "Antifungal activity against Simplicilium-lamellicola SRX772919 STG-96 assessed as reduction in fungal growth at 0.1 to 3.5 mM measured for 24 days by drop dilution assay relative to control", "type": "functional", "settings": "dose 0.1-3.5 mM, time 24.0 day", "summary_of_the_method": "as §3"}, "Microascus paisii": {"test_system": "Microascus paisii", "test": "Antifungal activity against Microascus-paisii SRX7729192 STG-103 assessed as reduction in fungal growth at 0.1 to 3.5 mM measured for 24 days by drop dilution assay relative to control", "type": "functional", "settings": "dose 0.1-3.5 mM, time 24.0 day", "summary_of_the_method": "as §3"}},
  "note": "Active and inactive are the calls of the source. No cut-off for these calls is given here.",
  "data": [
    {"molecule": "CCCCCCCCCCCCNc1nc(=O)n([C@H]2C[C@H](O)[C@@H](CO)O2)cc1C", "values": [
      {"measurement": "MIC", "setting": "[1]", "value": 24, "unit": "µM"},
      {"measurement": "MIC", "setting": "Bacillus subtilis", "value": 24, "unit": "µM"},
      {"measurement": "MIC", "setting": "[2]", "value": 24, "unit": "µM"},
      {"measurement": "MIC", "setting": "[3]", "value": 24, "unit": "µM"},
      {"measurement": "MIC", "setting": "Staphylococcus aureus [4]", "value": 48, "unit": "µM"},
      {"measurement": "MIC", "setting": "Staphylococcus aureus [5]", "value": 48, "unit": "µM"},
      {"measurement": "MIC", "setting": "Micrococcus luteus", "value": 24, "unit": "µM"},
      {"measurement": "CC50", "setting": "[6]", "value": 158, "unit": "µM"},
      {"measurement": "LD50 at 672 h", "setting": "[7]", "value": 270, "unit": "mg/kg"},
      {"measurement": "LD50 at 672 h", "setting": "[8]", "value": 215, "unit": "mg/kg"},
      {"measurement": "LD50 at 672 h", "setting": "[9]", "value": 200, "unit": "mg/kg"},
      {"measurement": "inhibition at 3000 µM", "setting": "Aspergillus versicolor [10]", "value": 100, "unit": "%"},
      {"measurement": "inhibition at 3000 µM", "setting": "[11]", "value": 100, "unit": "%"},
      {"measurement": "inhibition at 3000 µM", "setting": "Aspergillus versicolor [12]", "value": 100, "unit": "%"},
      {"measurement": "inhibition at 3000 µM", "setting": "Aspergillus [13]", "value": 100, "unit": "%"},
      {"measurement": "inhibition at 3000 µM", "setting": "[14]", "value": 100, "unit": "%"},
      {"measurement": "inhibition at 3000 µM", "setting": "[15]", "value": 100, "unit": "%"},
      {"measurement": "inhibition at 3000 µM", "setting": "[16]", "value": 100, "unit": "%"},
      {"measurement": "inhibition at 3000 µM", "setting": "[17]", "value": 100, "unit": "%"},
      {"measurement": "inhibition at 3000 µM", "setting": "[18]", "value": 100, "unit": "%"},
      {"measurement": "inhibition at 3000 µM", "setting": "[19]", "value": 100, "unit": "%"},
      {"measurement": "inhibition", "setting": "Aspergillus versicolor [20]", "value": "Active"},
      {"measurement": "inhibition", "setting": "Aspergillus creber", "value": "Active"},
      {"measurement": "inhibition", "setting": "Aspergillus versicolor [21]", "value": "Active"},
      {"measurement": "inhibition", "setting": "Aspergillus [22]", "value": "Active"},
      {"measurement": "inhibition", "setting": "Aspergillus amoenus", "value": "Active"},
      {"measurement": "inhibition", "setting": "[23]", "value": "Active"},
      {"measurement": "inhibition", "setting": "[24]", "value": "Active"},
      {"measurement": "inhibition", "setting": "Alternaria chartarum", "value": "Active"},
      {"measurement": "inhibition", "setting": "[25]", "value": "Active"},
      {"measurement": "inhibition", "setting": "Microascus paisii", "value": "Active"}
    ]}
  ]
}
